Converted amounts (≈) assume the structure as drawn. Bridge positions count the residues as written; N and C are the ends. Square brackets hold non-standard residues; d marks the D form. Peptide text beside a SMILES is read from it. * marks the point of attachment. Palmitoyl = CCCCCCCCCCCCCCCC(=O)*; Myristoyl = CCCCCCCCCCCCCC(=O)*; Lauroyl = CCCCCCCCCCCC(=O)*; dOrn = NCCC[C@@H](N)C(=O)O; Orn = NCCC[C@H](N)C(=O)O; Hexanoyl = CCCCCC(=O)*
Key:
Assay type in all cases: functional
[1] = tested on: Escherichia coli; assay: Antibacterial activity against Escherichia coli ATCC 25922 assessed as inhibition of bacterial growth incubated for 18 hrs by CLSI protocol based method
Outline: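 Broth microdilution MIC. Strain streaked from glycerol stock on sheep blood agar (16 h, 37 °C); a colony was grown in TSB at 37 °C, 220 rpm, to OD600 about 0.5. Cells were diluted in MHB to 2×10^5 CFU/mL and added 1:1 to serial dilutions in MHB in polypropylene plates.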

[2] = tested on: Klebsiella pneumoniae; assay: Antibacterial activity against Klebsiella pneumoniae ATCC 13883 assessed as inhibition of bacterial growth incubated for 18 hrs by CLSI protocol based method
Outline: (§1)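 Single colonies from blood agar (16 h, 37 °C) grown in TSB at 37 °C, 220 rpm to OD600 ~0.5, then diluted in MHB to 2×10^5 CFU/mL. Mixed with serial MHB dilutions of DMSO stocks in polypropylene plates, sealed, and incubated 18 h at 37 °C, 600 rpm. MIC was taken as the lowest concentration with no visible growth; three technical replicates.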

[3] = tested on: Acinetobacter baumannii; assay: Antibacterial activity against Acinetobacter baumannii ATCC 17961 assessed as inhibition of bacterial growth incubated for 18 hrs by CLSI protocol based method; outline: as §1
[4] = tested on: Pseudomonas aeruginosa; assay: Antibacterial activity against Pseudomonas aeruginosa PAO1 assessed as inhibition of bacterial growth incubated for 18 hrs by CLSI protocol based method; outline: as §1
[5] = tested on: Staphylococcus aureus; assay: Antibacterial activity against Staphylococcus aureus USA300 assessed as inhibition of bacterial growth incubated for 18 hrs by CLSI protocol based method; outline: as §1
[6] = tested on: Escherichia coli; assay: Antibacterial activity against colistin-resistant Escherichia coli ATCC 25922 carrying MCR-1 gene assessed as inhibition of bacterial growth incubated for 18 hrs by CLSI protocol based method
Outline: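 Broth microdilution MIC. MCR-1 strain grown from glycerol stock in TSB with kanamycin (16 h, 37 °C, 220 rpm), diluted 100-fold in the same medium and grown to OD600 about 0.5. Cells were diluted in MHB to 2×10^5 CFU/mL and added 1:1 to serial dilutions in MHB. Incubated 18 h, 37 °C, 600 rpm; visual lowest no-growth concentration; three technical replicates.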

Row | Structure (SMILES) | MIC [1] | MIC [2] | MIC [3] | MIC [4] | MIC [5] | MIC [6]
1 | CC[C@H](C)[C@@H]1NC(=O)[C@@H](NC(=O)[C@H](Cc2c[nH]c3ccccc23)NC(=O)[C@@H](CCCN)NC(=O)CNC(=O)[C@H](CCCN)NC(=O)[C@@H](CCCN)NC(=O)[C@@H](Cc2c[nH]c3ccccc23)NC(=O)[C@@H](Cc2ccc(O)cc2)NC(=O)[C@H](N)CO)[C@@H](C)OC(=O)CNC(=O)CNC(=O)[C@H](CC(N)=O)NC1=O (H-[dS][dY][dW][dOrn][Orn]G[dOrn]WTINGG; ester 9-C) | > 32 mg/L | > 32 mg/L | > 32 mg/L | > 32 mg/L | > 32 mg/L | –
2 | CCCCCC(=O)N[C@H](CC(N)=O)C(=O)N[C@H](Cc1ccc(O)cc1)C(=O)N[C@H](Cc1c[nH]c2ccccc12)C(=O)N[C@H](CCCN)C(=O)N[C@@H](CCCN)C(=O)NCC(=O)N[C@H](CCCN)C(=O)N[C@@H](Cc1c[nH]c2ccccc12)C(=O)N[C@@H]1C(=O)N[C@@H]([C@@H](C)CC)C(=O)NCC(=O)N[C@@H](CO)C(=O)O[C@@H]1C (Hexanoyl-[dN][dY][dW][dOrn][Orn]G[dOrn]WTIGS; ester 9-C) | 8 mg/L (≈ 5.31 µM) | 4 mg/L (≈ 2.66 µM) | 16 mg/L (≈ 10.6 µM) | > 32 mg/L | > 32 mg/L | 8 mg/L (≈ 5.31 µM)
3 | CCCCCC(=O)N[C@H](CO)C(=O)N[C@H](Cc1ccc(O)cc1)C(=O)N[C@H](Cc1c[nH]c2ccccc12)C(=O)N[C@H](CCCN)C(=O)N[C@@H](CCCN)C(=O)NCC(=O)N[C@H](CCCN)C(=O)N[C@@H](Cc1c[nH]c2ccccc12)C(=O)N[C@@H]1C(=O)N[C@@H]([C@@H](C)CC)C(=O)N[C@@H](CC(N)=O)C(=O)NCC(=O)NCC(=O)O[C@@H]1C (Hexanoyl-[dS][dY][dW][dOrn][Orn]G[dOrn]WTINGG; ester 9-C) | 4 mg/L (≈ 2.56 µM) | 8 mg/L (≈ 5.12 µM) | 16 mg/L (≈ 10.2 µM) | 4 mg/L (≈ 2.56 µM) | > 32 mg/L | 8 mg/L (≈ 5.12 µM)
4 | CCCCCCCCCCCC(=O)N[C@H](CC(N)=O)C(=O)N[C@H](Cc1ccc(O)cc1)C(=O)N[C@H](Cc1c[nH]c2ccccc12)C(=O)N[C@H](CCCN)C(=O)N[C@@H](CCCN)C(=O)NCC(=O)N[C@H](CCCN)C(=O)N[C@@H](Cc1c[nH]c2ccccc12)C(=O)N[C@@H]1C(=O)N[C@@H]([C@@H](C)CC)C(=O)NCC(=O)N[C@@H](CO)C(=O)O[C@@H]1C (Lauroyl-[dN][dY][dW][dOrn][Orn]G[dOrn]WTIGS; ester 9-C) | 8 mg/L (≈ 5.03 µM) | 8 mg/L (≈ 5.03 µM) | 4 mg/L (≈ 2.52 µM) | 16 mg/L (≈ 10.1 µM) | 32 mg/L (≈ 20.1 µM) | 8 mg/L (≈ 5.03 µM)
5 | CCCCCCCCCCCC(=O)N[C@H](CO)C(=O)N[C@H](Cc1ccc(O)cc1)C(=O)N[C@H](Cc1c[nH]c2ccccc12)C(=O)N[C@H](CCCN)C(=O)N[C@@H](CCCN)C(=O)NCC(=O)N[C@H](CCCN)C(=O)N[C@@H](Cc1c[nH]c2ccccc12)C(=O)N[C@@H]1C(=O)N[C@@H]([C@@H](C)CC)C(=O)N[C@@H](CC(N)=O)C(=O)NCC(=O)NCC(=O)O[C@@H]1C (Lauroyl-[dS][dY][dW][dOrn][Orn]G[dOrn]WTINGG; ester 9-C) | 4 mg/L (≈ 2.43 µM) | 8 mg/L (≈ 4.86 µM) | 2 mg/L (≈ 1.21 µM) | 8 mg/L (≈ 4.86 µM) | 32 mg/L (≈ 19.4 µM) | 4 mg/L (≈ 2.43 µM)
6 | CCCCCCCCCCCCCC(=O)N[C@H](CC(N)=O)C(=O)N[C@H](Cc1ccc(O)cc1)C(=O)N[C@H](Cc1c[nH]c2ccccc12)C(=O)N[C@H](CCCN)C(=O)N[C@@H](CCCN)C(=O)NCC(=O)N[C@H](CCCN)C(=O)N[C@@H](Cc1c[nH]c2ccccc12)C(=O)N[C@@H]1C(=O)N[C@@H]([C@@H](C)CC)C(=O)NCC(=O)N[C@@H](CO)C(=O)O[C@@H]1C (Myristoyl-[dN][dY][dW][dOrn][Orn]G[dOrn]WTIGS; ester 9-C) | 16 mg/L (≈ 9.89 µM) | 32 mg/L (≈ 19.8 µM) | 4 mg/L (≈ 2.47 µM) | 32 mg/L (≈ 19.8 µM) | > 32 mg/L | 16 mg/L (≈ 9.89 µM)
7 | CCCCCCCCCCCCCC(=O)N[C@H](CO)C(=O)N[C@H](Cc1ccc(O)cc1)C(=O)N[C@H](Cc1c[nH]c2ccccc12)C(=O)N[C@H](CCCN)C(=O)N[C@@H](CCCN)C(=O)NCC(=O)N[C@H](CCCN)C(=O)N[C@@H](Cc1c[nH]c2ccccc12)C(=O)N[C@@H]1C(=O)N[C@@H]([C@@H](C)CC)C(=O)N[C@@H](CC(N)=O)C(=O)NCC(=O)NCC(=O)O[C@@H]1C (Myristoyl-[dS][dY][dW][dOrn][Orn]G[dOrn]WTINGG; ester 9-C) | 8 mg/L (≈ 4.78 µM) | 8 mg/L (≈ 4.78 µM) | 2 mg/L (≈ 1.19 µM) | 8 mg/L (≈ 4.78 µM) | 16 mg/L (≈ 9.55 µM) | 8 mg/L (≈ 4.78 µM)
8 | CCCCCCCCCCCCCCCC(=O)N[C@H](CC(N)=O)C(=O)N[C@H](Cc1ccc(O)cc1)C(=O)N[C@H](Cc1c[nH]c2ccccc12)C(=O)N[C@H](CCCN)C(=O)N[C@@H](CCCN)C(=O)NCC(=O)N[C@H](CCCN)C(=O)N[C@@H](Cc1c[nH]c2ccccc12)C(=O)N[C@@H]1C(=O)N[C@@H]([C@@H](C)CC)C(=O)NCC(=O)N[C@@H](CO)C(=O)O[C@@H]1C (Palmitoyl-[dN][dY][dW][dOrn][Orn]G[dOrn]WTIGS; ester 9-C) | > 32 mg/L | > 32 mg/L | 32 mg/L (≈ 19.4 µM) | > 32 mg/L | > 32 mg/L | –
